The results in this text go back to ChEMBL document CHEMBL3861994, “1,2,3-Triazole-based inhibitors of Porphyromonas gingivalis adherence to oral streptococci and biofilm formation” (Bioorg Med Chem, 2016).

One may read the pIC50 as the IC50 on a negative log10 scale, so that one unit is a factor of ten.

Molecules are shown by their SMILES. pIC50: −log10 of the molar value.

System in the first data set: not listed separately
Description: Inhibition of Porphyromonas gingivalis ATCC 33277 MFA interaction with Streptococcus gordonii DL1(1) antigen 1/2 assessed as inhibition of 5(6)-carboxyfluorescein N-hydroxysuccinimide ester-labeled Porphyromonas gingivalis ATCC 33277 cell adhesion to hexidium iodide-labeled Streptococcus gordonii DL1(1) by measuring inhibition of biofilm formation preincubated with Porphyromonas gingivalis ATCC 33277 for 30 mins followed by addition to Streptococcus gordonii DL1(1) culture measured after 22 hrs by laser scanning confocal microscopy. It is filed as cell-based.
Details: not given
The method, boiled down:
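Hexidium iodide-labelled S. gordonii (OD600 0.8 in PBS, pH 7.2) was bound to coverslips for 24 h, anaerobic, 37 °C. Carboxyfluorescein-labelled P. gingivalis (OD600 0.4) was preincubated 30 min at room temperature with compound (0–60 μM final, from 1000X DMSO stock), added, then incubated 22 h anaerobically. After fixation, confocal z-stacks (488/552 nm) were taken. IC50 is 50% reduction of the green/red fluorescence ratio; triplicates, three independent experiments.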
For the molecule `COc1ccc2cc(-c3cn(Cc4nc(-c5ccc(Br)cc5)c(-c5ccc(Br)cc5)o4)nn3)ccc2c1`, the pIC50 was 4.48.
Still for that read-out and setting: for `COc1ccccc1-c1cn(-c2ccc(-c3nc(-c4ccc(F)cc4)c(-c4ccc(F)cc4)o3)cc2)nn1` the value was 5.11; for `COc1ccccc1-c1cn(Cc2nc(-c3ccccc3)c(-c3ccccc3)o2)nn1`, under 4.22.
Same read-out and setting: for `FC(F)(F)c1ccccc1-c1cn(Cc2nc(-c3ccc(Cl)cc3)c(-c3ccc(Cl)cc3)o2)nn1` the value was 4.25; for `COc1ccc(-c2nc(-c3cccc(-n4cc(-c5ccccc5C(F)(F)F)nn4)c3)oc2-c2ccc(OC)cc2)cc1`, 4.57.
Take `CC(C)CCNc1nc(NCCC(C)C)nc(-c2cn(Cc3nc(-c4ccccc4)c(-c4ccccc4)o3)nn2)n1`: the negative-log IC50 (pIC50) is 4.43.
On the same count and under the same terms, for `Fc1ccc(-c2nc(-c3ccc(-n4cc(-c5cccnc5)nn4)cc3)oc2-c2ccc(F)cc2)cc1` the value was 4.59.
As to `COc1ccc2cc(-c3cn(Cc4nc(-c5ccc(F)cc5)c(-c5ccc(F)cc5)o4)nn3)ccc2c1`, the pIC50 was 4.53.
For `Brc1ccc(-c2nc(-c3cccc(-n4cc(-c5cccnc5)nn4)c3)oc2-c2ccc(Br)cc2)cc1`, the negative logarithm of the IC50 (pIC50) is 4.51.
Regarding `FC(F)(F)c1cc(-c2cn(Cc3nc(-c4ccccc4)c(-c4ccccc4)o3)nn2)cc(C(F)(F)F)c1`, the negative logarithm of the IC50 (pIC50) is under 4.22.
Same read-out and setting: under `Fc1cccc(-c2cn(Cc3nc(-c4ccc(Br)cc4)c(-c4ccc(Br)cc4)o3)nn2)c1` stands under 4.22.
As for `FC(F)(F)c1ccccc1-c1cn(Cc2nc(-c3ccc(Br)cc3)c(-c3ccc(Br)cc3)o2)nn1`, the negative-log IC50 (pIC50) was under 4.22.
`c1ccc(Oc2ccc(-c3cn(Cc4nc(-c5ccccc5)c(-c5ccccc5)o4)nn3)cc2)cc1`: the negative-log IC50 (pIC50) was under 4.22.
As for `Fc1cccc(-c2cn(Cc3nc(-c4ccccc4)c(-c4ccccc4)o3)nn2)c1`, the negative logarithm of the IC50 (pIC50) was under 4.22.

System in a further data set: not listed separately
The experiment in a line: Cytotoxicity against gingival epithelial cells (unknown origin). Format: toxicity, cell-based. Particulars: epithelial cell.
As for `COc1ccc2cc(-c3cn(Cc4nc(-c5ccc(Br)cc5)c(-c5ccc(Br)cc5)o4)nn3)ccc2c1`, the Activity entry is recorded as “Toxic”.
As for `COc1ccccc1-c1cn(-c2ccc(-c3nc(-c4ccc(F)cc4)c(-c4ccc(F)cc4)o3)cc2)nn1`, the Activity result is reported as “Toxic”.
Same read-out and setting: under `COc1ccccc1-c1cn(Cc2nc(-c3ccccc3)c(-c3ccccc3)o2)nn1` stands “Toxic”; under `FC(F)(F)c1ccccc1-c1cn(Cc2nc(-c3ccc(Cl)cc3)c(-c3ccc(Cl)cc3)o2)nn1`, “Toxic”.
`COc1ccc(-c2nc(-c3cccc(-n4cc(-c5ccccc5C(F)(F)F)nn4)c3)oc2-c2ccc(OC)cc2)cc1`: the Activity result was “Toxic”.
For `CC(C)CCNc1nc(NCCC(C)C)nc(-c2cn(Cc3nc(-c4ccccc4)c(-c4ccccc4)o3)nn2)n1`, the Activity entry was “Toxic”.
As to `Fc1ccc(-c2nc(-c3ccc(-n4cc(-c5cccnc5)nn4)cc3)oc2-c2ccc(F)cc2)cc1`, the Activity result was “Toxic”.
Take `COc1ccc2cc(-c3cn(Cc4nc(-c5ccc(F)cc5)c(-c5ccc(F)cc5)o4)nn3)ccc2c1`: the Activity result was “Toxic”.
Same read-out and setting: for `Brc1ccc(-c2nc(-c3cccc(-n4cc(-c5cccnc5)nn4)c3)oc2-c2ccc(Br)cc2)cc1` the value was “Toxic”.
The same measure, in the same setting: for `FC(F)(F)c1cc(-c2cn(Cc3nc(-c4ccccc4)c(-c4ccccc4)o3)nn2)cc(C(F)(F)F)c1` the value was “Toxic”; for `Fc1cccc(-c2cn(Cc3nc(-c4ccc(Br)cc4)c(-c4ccc(Br)cc4)o3)nn2)c1`, “Toxic”; for `FC(F)(F)c1ccccc1-c1cn(Cc2nc(-c3ccc(Br)cc3)c(-c3ccc(Br)cc3)o2)nn1`, “Toxic”.
For `c1ccc(Oc2ccc(-c3cn(Cc4nc(-c5ccccc5)c(-c5ccccc5)o4)nn3)cc2)cc1`, the Activity result is “Toxic”.
For `Fc1cccc(-c2cn(Cc3nc(-c4ccccc4)c(-c4ccccc4)o3)nn2)c1`, the Activity entry is “Toxic”.

Another data set concerns Streptococcus gordonii. The experiment in a line: Growth inhibition of Streptococcus gordonii at 60 uM measured after 24 hrs. Particulars: read-out: GI.
`COc1ccc2cc(-c3cn(Cc4nc(-c5ccc(Br)cc5)c(-c5ccc(Br)cc5)o4)nn3)ccc2c1`: the inhibition at 60 µM is -8.6%.
`CC(C)CCNc1nc(NCCC(C)C)nc(-c2cn(Cc3nc(-c4ccccc4)c(-c4ccccc4)o3)nn2)n1`: the inhibition at 60 µM amounted to 6.8%.
On to `COc1ccc2cc(-c3cn(Cc4nc(-c5ccc(F)cc5)c(-c5ccc(F)cc5)o4)nn3)ccc2c1`, for which the inhibition at 60 µM stood at 0.2%.

The next data set relates to Streptococcus gordonii. Description: Growth inhibition of Streptococcus gordonii at 40 uM measured after 24 hrs. Particulars: read-out: GI.
In the case of `COc1ccc(-c2nc(-c3cccc(-n4cc(-c5ccccc5C(F)(F)F)nn4)c3)oc2-c2ccc(OC)cc2)cc1`, the inhibition at 40 µM is -9.7%.

Another data set relates to Streptococcus gordonii. The experiment in a line: Growth inhibition of Streptococcus gordonii at 20 uM measured after 24 hrs. Particulars: read-out: GI.
As to `COc1ccccc1-c1cn(-c2ccc(-c3nc(-c4ccc(F)cc4)c(-c4ccc(F)cc4)o3)cc2)nn1`, the inhibition at 20 µM was -7.8%.

The subject of the next data set is Porphyromonas gingivalis. The experiment in a line: Growth inhibition of Porphyromonas gingivalis at 60 uM measured after 24 hrs.
Details: not given
In the case of `COc1ccc2cc(-c3cn(Cc4nc(-c5ccc(Br)cc5)c(-c5ccc(Br)cc5)o4)nn3)ccc2c1`, the “growth inhibition (GI)” value is reported as -9.9%.
The same measure, in the same setting: under `CC(C)CCNc1nc(NCCC(C)C)nc(-c2cn(Cc3nc(-c4ccccc4)c(-c4ccccc4)o3)nn2)n1` stands 72.8%; under `COc1ccc2cc(-c3cn(Cc4nc(-c5ccc(F)cc5)c(-c5ccc(F)cc5)o4)nn3)ccc2c1`, -3.3%.

For another data set, the system named is Porphyromonas gingivalis. Description: Growth inhibition of Porphyromonas gingivalis at 40 uM measured after 24 hrs.
Details: not given
Consider `COc1ccc(-c2nc(-c3cccc(-n4cc(-c5ccccc5C(F)(F)F)nn4)c3)oc2-c2ccc(OC)cc2)cc1`, for which the “growth inhibition (GI)” value is -1.6%.

For the next data set, the system named is Porphyromonas gingivalis. Description: Growth inhibition of Porphyromonas gingivalis at 20 uM measured after 24 hrs.
Details: not given
Take `COc1ccccc1-c1cn(-c2ccc(-c3nc(-c4ccc(F)cc4)c(-c4ccc(F)cc4)o3)cc2)nn1`: the “growth inhibition (GI)” value is on record as -0.5%.
